Laboratory results as given in ChEMBL document CHEMBL2417547 (J Med Chem, 2013).

What was measured:
[1] = Cytotoxicity against HEK293 cells after 24 hrs; type: cell-based; conditions: human, read-out: LC50
How it was run: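 HEK 293 cells seeded at 2 × 10⁵ cells per well; compounds added 24 h after seeding at 1% final DMSO. Living cell mass determined after 24 h incubation; LC₅₀ calculated. Doxorubicin positive control, rifampicin negative control. Mean of more than three repeats.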

[2] = Half life in rat plasma at 1 uM by LC-MS/MS analysis; type: ADME, cell-free
How it was run: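 Compound at 1 μM in pooled heparinized plasma of the stated species, 37 °C, sampled at 0, 10, 30, 60 and 150 min. Proteins precipitated with 5 volumes of cold acetonitrile containing internal standard. Remaining compound quantified by LC-MS/MS to give half-life.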

[3] = molecular target: T1, Cytochrome P450 11B1, mitochondrial (Rattus norvegicus, UniProt P15393); experiment: Inhibition of rat CYP11B1 expressed in hamster V79MZh cells using [1,2-3H]-11-deoxycorticosterone as substrate; type: cell-based
T1 sequence (P15393 whole entry): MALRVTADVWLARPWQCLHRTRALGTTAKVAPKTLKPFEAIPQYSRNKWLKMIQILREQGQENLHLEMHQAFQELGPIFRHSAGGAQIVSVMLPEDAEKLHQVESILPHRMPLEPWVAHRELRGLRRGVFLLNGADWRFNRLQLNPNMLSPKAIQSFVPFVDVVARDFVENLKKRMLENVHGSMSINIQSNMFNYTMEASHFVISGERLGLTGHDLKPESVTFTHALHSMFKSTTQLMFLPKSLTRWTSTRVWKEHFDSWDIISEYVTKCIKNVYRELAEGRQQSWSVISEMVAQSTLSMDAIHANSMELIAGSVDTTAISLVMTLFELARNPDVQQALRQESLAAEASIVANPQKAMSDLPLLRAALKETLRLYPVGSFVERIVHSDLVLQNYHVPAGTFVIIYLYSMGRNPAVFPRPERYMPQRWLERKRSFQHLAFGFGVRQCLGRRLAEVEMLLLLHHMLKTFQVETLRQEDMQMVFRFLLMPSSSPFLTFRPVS
How it was run: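 V79MZh cells expressing rat CYP11B1 were incubated with [1,2-3H]-11-deoxycorticosterone (100 nM) and inhibitor at varying concentrations. IC50 is the mean of more than three repeats.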

Cytochrome P450 2A6 = molecular target: T2, Cytochrome P450 2A6 (Homo sapiens, UniProt P11509); experiment: Inhibition of CYP2A6 (unknown origin) using coumarin as substrate; type: ADME
T2 sequence (P11509 whole entry): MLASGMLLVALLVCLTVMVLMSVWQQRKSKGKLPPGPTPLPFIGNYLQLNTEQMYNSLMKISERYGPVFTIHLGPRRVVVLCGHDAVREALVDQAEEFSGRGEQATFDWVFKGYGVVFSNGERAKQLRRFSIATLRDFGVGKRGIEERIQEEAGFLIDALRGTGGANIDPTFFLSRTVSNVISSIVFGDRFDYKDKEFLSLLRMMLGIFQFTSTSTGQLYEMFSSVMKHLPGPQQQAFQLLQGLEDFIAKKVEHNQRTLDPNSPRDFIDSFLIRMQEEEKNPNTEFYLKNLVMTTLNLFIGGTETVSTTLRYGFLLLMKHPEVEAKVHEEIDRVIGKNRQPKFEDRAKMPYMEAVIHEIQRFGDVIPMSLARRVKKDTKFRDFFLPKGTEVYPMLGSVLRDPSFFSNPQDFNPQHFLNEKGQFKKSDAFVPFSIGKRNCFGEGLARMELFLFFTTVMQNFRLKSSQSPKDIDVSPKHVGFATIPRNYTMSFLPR
How it was run: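 Commercial CYP2A6/coumarin inhibitor screening kit with coumarin as substrate at 3 μM, run per the kit instructions. IC50 determined.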

Homo sapiens = organism: Homo sapiens; experiment: Selectivity factor, ratio of IC50 for human CYP11B2 to IC50 for human CYP11B1
How it was run: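 V79MZh hamster fibroblasts expressing human CYP11B1 or CYP11B2 were incubated with [1,2-3H]-11-deoxycorticosterone (100 nM) plus inhibitor at a range of concentrations. […] The selectivity factor is IC50(CYP11B2)/IC50(CYP11B1).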

[4] = molecular target: T3, Cytochrome P450 11B2, mitochondrial (Homo sapiens, UniProt P19099); experiment: Inhibition of human CYP11B2 expressed in hamster V79MZh cells using [1,2-3H]-11-deoxycorticosterone as substrate; type: cell-based
T3 sequence (P19099 whole entry): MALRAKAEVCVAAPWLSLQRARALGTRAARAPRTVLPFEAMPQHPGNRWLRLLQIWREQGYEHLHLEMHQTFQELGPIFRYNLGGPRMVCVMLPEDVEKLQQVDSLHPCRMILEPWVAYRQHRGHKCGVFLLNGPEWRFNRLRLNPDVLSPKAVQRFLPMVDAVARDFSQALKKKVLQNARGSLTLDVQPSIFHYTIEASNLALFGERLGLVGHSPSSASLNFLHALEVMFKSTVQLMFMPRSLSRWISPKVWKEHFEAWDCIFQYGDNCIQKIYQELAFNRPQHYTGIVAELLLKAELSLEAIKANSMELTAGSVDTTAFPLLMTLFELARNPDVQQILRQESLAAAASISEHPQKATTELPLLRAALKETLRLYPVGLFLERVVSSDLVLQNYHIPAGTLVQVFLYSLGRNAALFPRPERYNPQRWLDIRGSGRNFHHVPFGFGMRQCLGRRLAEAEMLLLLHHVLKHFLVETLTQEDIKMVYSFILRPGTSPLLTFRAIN
How it was run: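 V79MZh hamster fibroblasts expressing human CYP11B1 or CYP11B2 were incubated with [1,2-3H]-11-deoxycorticosterone (100 nM) plus inhibitor at a range of concentrations. The selectivity factor is IC50(CYP11B2)/IC50(CYP11B1).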

Cc1cncc(Cc2ccc(-c3ccccc3)nc2)c1
CC50 at 24 h [1]: 61.4 µM
half-life at 1 µM [2]: > 2.5 h
IC50 [3]: 2.44 µM
IC50 (Cytochrome P450 2A6): 106 µM
Ratio IC50 (Homo sapiens): 15.1
IC50 [4]: 0.033 µM
